{
  "source": "ChEMBL document CHEMBL5108039",
  "about": "“Piperazine tethered bergenin heterocyclic hybrids: design, synthesis, anticancer activity, and molecular docking studies” (RSC Med Chem, 2022)",
  "key": {"HCT-15": {"system": "HCT-15", "experiment": "Cytotoxicity against human HCT-15 cells assessed as cell growth inhibition", "assay_type": "functional, cell-based", "summary_of_the_method": "(§1)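 Compounds were dissolved in sterile DMSO as 10 mg ml−1 stocks and tested for in vitro growth inhibition of human cancer cell lines. Doxorubicin was the standard drug and DMSO (0.01%) the vehicle control. IC50 values are reported as means.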"}, "A549": {"system": "A549", "experiment": "Cytotoxicity against human A549 cells assessed as cell growth inhibition", "assay_type": "functional, cell-based", "summary_of_the_method": "(§2)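 Compounds were dissolved in sterile DMSO as 10 mg ml−1 stocks and tested in vitro for cytotoxicity in a cell-line panel, with DMSO (0.01%) as vehicle control and doxorubicin as standard. Mean IC50 values were reported, and the normal lung epithelial cells were tested up to 100 μM.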"}, "MCF7": {"system": "MCF7", "experiment": "Cytotoxicity against human MCF7 cells assessed as cell growth inhibition", "assay_type": "functional, cell-based", "summary_of_the_method": "as §1"}, "[1]": {"experiment": "Cytotoxicity against human BEAS-2B cells assessed as cell growth inhibition", "assay_type": "toxicity, cell-based", "summary_of_the_method": "as §2"}, "CAL-27 [2]": {"system": "CAL-27", "experiment": "Cell cycle arrest in human CAL-27 cells assessed as accumulation at G0/G1 phase at 16 uM incubated for 24 hrs by flow cytometry (reference value: 77.6 %)", "assay_type": "functional"}, "CAL-27 [3]": {"system": "CAL-27", "experiment": "Cell cycle arrest in human CAL-27 cells assessed as accumulation at G0/G1 phase at 32 uM incubated for 24 hrs by flow cytometry (reference value: 77.6 %)", "assay_type": "functional"}, "CAL-27 [4]": {"system": "CAL-27", "experiment": "Cell cycle arrest in human CAL-27 cells assessed as accumulation at S phase at 16 uM incubated for 24 hrs by flow cytometry (reference value: 3.6 %)", "assay_type": "functional"}, "CAL-27 [5]": {"system": "CAL-27", "experiment": "Cell cycle arrest in human CAL-27 cells assessed as accumulation at G2/M phase at 16 uM incubated for 24 hrs by flow cytometry (reference value: 11.9 %)", "assay_type": "functional"}, "CAL-27 [6]": {"system": "CAL-27", "experiment": "Cell cycle arrest in human CAL-27 cells assessed as accumulation at G2/M phase at 32 uM incubated for 24 hrs by flow cytometry (reference value: 11.9 %)", "assay_type": "functional"}, "SCC-9 [7]": {"system": "SCC-9", "experiment": "Cell cycle arrest in human SCC-9 cells assessed as accumulation at G2/M phase at 16.2 uM incubated for 24 hrs by flow cytometry (reference value: 14.2 %)", "assay_type": "functional"}, "CAL-27 [8]": {"system": "CAL-27", "experiment": "Induction of apoptosis in human CAL-27 cells assessed as early apoptotic cells at 16 uM incubated for 24 hrs by Annexin V-FITC/PI staining based flow cytometric analysis (reference value: 0.1 %)", "assay_type": "functional", "summary_of_the_method": "(§3)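 CAL27 cells were treated with vehicle, doxorubicin or test compounds at 10–63 μM, and apoptosis was assessed by annexin V–FITC/PI staining with flow cytometry. Cells were scored as live, early apoptotic, late apoptotic or necrotic. The vehicle was DMSO (0.01%).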"}, "CAL-27 [9]": {"system": "CAL-27", "experiment": "Induction of apoptosis in human CAL-27 cells assessed as late apoptotic cells at 16 uM incubated for 24 hrs by Annexin V-FITC/PI staining based flow cytometric analysis (reference value: 0.1 %)", "assay_type": "functional", "summary_of_the_method": "as §3"}, "CAL-27 [10]": {"system": "CAL-27", "experiment": "Induction of apoptosis in human CAL-27 cells assessed as live cells at 32 uM incubated for 24 hrs by Annexin V-FITC/PI staining based flow cytometric analysis (reference value: 99.8 %)", "assay_type": "functional", "summary_of_the_method": "as §3"}, "CAL-27 [11]": {"system": "CAL-27", "experiment": "Induction of apoptosis in human CAL-27 cells assessed as early apoptotic cells at 32 uM incubated for 24 hrs by Annexin V-FITC/PI staining based flow cytometric analysis (reference value: 0.1 %)", "assay_type": "functional", "summary_of_the_method": "as §3"}, "CAL-27 [12]": {"system": "CAL-27", "experiment": "Induction of apoptosis in human CAL-27 cells assessed as necrotic cells at 32 uM incubated for 24 hrs by Annexin V-FITC/PI staining based flow cytometric analysis (reference value: 0.0 %)", "assay_type": "functional"}, "SCC-9 [13]": {"system": "SCC-9", "experiment": "Induction of apoptosis in human SCC-9 cells assessed as live cells at 16.2 uM incubated for 24 hrs by Annexin V-FITC/PI staining based flow cytometric analysis (reference value: 95.7 %)", "assay_type": "functional"}, "SCC-9 [14]": {"system": "SCC-9", "experiment": "Induction of apoptosis in human SCC-9 cells assessed as late apoptotic cells at 16.2 uM incubated for 24 hrs by Annexin V-FITC/PI staining based flow cytometric analysis (reference value: 1.4 %)", "assay_type": "functional"}, "SCC-9 [15]": {"system": "SCC-9", "experiment": "Induction of apoptosis in human SCC-9 cells assessed as early apoptotic cells at 32.4 uM incubated for 24 hrs by Annexin V-FITC/PI staining based flow cytometric analysis (reference value: 2.8 %)", "assay_type": "functional"}, "SCC-9 [16]": {"system": "SCC-9", "experiment": "Induction of apoptosis in human SCC-9 cells assessed as late apoptotic cells at 32.4 uM incubated for 24 hrs by Annexin V-FITC/PI staining based flow cytometric analysis (reference value: 1.4 %)", "assay_type": "functional"}, "CAL-27 [17]": {"system": "CAL-27", "experiment": "Induction of apoptosis in human CAL-27 cells assessed as downregulation of vimentin gene expression at 16 uM by qRT-PCR analysis", "assay_type": "functional, cell-based", "summary_of_the_method": "(§4)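 CAL27 cells were treated with test compounds at several concentrations. Relative expression of vimentin, E-cad, Nanog, Oct-4, Bax and BcL-2 was measured by qRT-PCR against vehicle-treated control cells.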"}, "CAL-27 [18]": {"system": "CAL-27", "experiment": "Induction of apoptosis in human CAL-27 cells assessed as downregulation of vimentin gene expression at 32 uM by qRT-PCR analysis", "assay_type": "functional, cell-based", "summary_of_the_method": "as §4"}, "CAL-27 [19]": {"system": "CAL-27", "experiment": "Induction of apoptosis in human CAL-27 cells assessed as downregulation of Nanog gene expression at 32 uM by qRT-PCR analysis", "assay_type": "functional, cell-based", "summary_of_the_method": "as §4"}, "CAL-27 [20]": {"system": "CAL-27", "experiment": "Induction of apoptosis in human CAL-27 cells assessed as upregulation of E-cad gene expression at 16 uM by qRT-PCR analysis", "assay_type": "functional, cell-based", "summary_of_the_method": "(§5)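 CAL27 cells were treated with test agents at different concentrations. Relative mRNA levels of vimentin, E-cad, Nanog, Oct-4, Bax and Bcl-2 were then quantified by qRT-PCR as apoptosis, EMT and stemness markers.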"}, "CAL-27 [21]": {"system": "CAL-27", "experiment": "Induction of apoptosis in human CAL-27 cells assessed as upregulation of E-cad gene expression at 32 uM by qRT-PCR analysis", "assay_type": "functional, cell-based", "summary_of_the_method": "as §5"}, "SCC-9 [22]": {"system": "SCC-9", "experiment": "Induction of apoptosis in human SCC-9 cells assessed as downregulation of vimentin gene expression at 16 uM by qRT-PCR analysis", "assay_type": "functional, cell-based"}, "SCC-9 [23]": {"system": "SCC-9", "experiment": "Induction of apoptosis in human SCC-9 cells assessed as downregulation of Oct-4 gene expression at 16 uM by qRT-PCR analysis", "assay_type": "functional, cell-based"}, "SCC-9 [24]": {"system": "SCC-9", "experiment": "Induction of apoptosis in human SCC-9 cells assessed as downregulation of Oct-4 gene expression at 32 uM by qRT-PCR analysis", "assay_type": "functional, cell-based"}, "SCC-9 [25]": {"system": "SCC-9", "experiment": "Induction of apoptosis in human SCC-9 cells assessed as downregulation of Nanog gene expression at 32 uM by qRT-PCR analysis", "assay_type": "functional, cell-based"}, "SCC-9 [26]": {"system": "SCC-9", "experiment": "Induction of apoptosis in human SCC-9 cells assessed as downregulation of BcL-2 gene expression at 16 uM by qRT-PCR analysis", "assay_type": "functional, cell-based"}, "SCC-9 [27]": {"system": "SCC-9", "experiment": "Induction of apoptosis in human SCC-9 cells assessed as downregulation of BcL-2 gene expression at 32 uM by qRT-PCR analysis", "assay_type": "functional, cell-based"}, "SCC-9 [28]": {"system": "SCC-9", "experiment": "Induction of apoptosis in human SCC-9 cells assessed as upregulation of Bax gene expression at 16 uM by qRT-PCR analysis", "assay_type": "functional, cell-based"}, "SCC-9 [29]": {"system": "SCC-9", "experiment": "Induction of apoptosis in human SCC-9 cells assessed as upregulation of Bax gene expression at 32 uM by qRT-PCR analysis", "assay_type": "functional, cell-based"}, "SCC-9 [30]": {"system": "SCC-9", "experiment": "Induction of apoptosis in human SCC-9 cells assessed as upregulation of E-cad gene expression at 32 uM by qRT-PCR analysis", "assay_type": "functional, cell-based"}},
  "note": "pIC50: −log10 of the molar value. Active and inactive are the calls of the source. The calls are words filed in the database; no cut-off is given here.",
  "data": [
    {"smiles": "COc1ccc(-c2csc(NC(=O)CN3CCN(Cc4c(O)c(OC)c(O)c5c4C(=O)OC4C5O[C@H](CO)[C@@H](O)[C@@H]4O)CC3)n2)cc1", "note": "(stereo partly drawn)", "values": [
      {"measurement": "pIC50", "setting": "HCT-15", "value": 4.15},
      {"measurement": "pIC50", "setting": "A549", "value": "< 4.00"},
      {"measurement": "pIC50", "setting": "MCF7", "value": "< 4.00"},
      {"measurement": "pIC50", "setting": "[1]", "value": "< 4.00"},
      {"measurement": "Activity", "setting": "CAL-27 [2]", "value": 85.5, "unit": "%"},
      {"measurement": "Activity", "setting": "CAL-27 [3]", "value": 87.1, "unit": "%"},
      {"measurement": "Activity", "setting": "CAL-27 [4]", "value": 2.1, "unit": "%"},
      {"measurement": "Activity", "setting": "CAL-27 [5]", "value": 12.3, "unit": "%"},
      {"measurement": "Activity", "setting": "CAL-27 [6]", "value": 9.4, "unit": "%"},
      {"measurement": "Activity", "setting": "SCC-9 [7]", "value": 10.6, "unit": "%"},
      {"measurement": "Activity", "setting": "CAL-27 [8]", "value": 2.7, "unit": "%"},
      {"measurement": "Activity", "setting": "CAL-27 [9]", "value": 2, "unit": "%"},
      {"measurement": "Activity", "setting": "CAL-27 [10]", "value": 91, "unit": "%"},
      {"measurement": "Activity", "setting": "CAL-27 [11]", "value": 2.8, "unit": "%"},
      {"measurement": "Activity", "setting": "CAL-27 [12]", "value": 1.9, "unit": "%"},
      {"measurement": "Activity", "setting": "SCC-9 [13]", "value": 44.2, "unit": "%"},
      {"measurement": "Activity", "setting": "SCC-9 [14]", "value": 40.8, "unit": "%"},
      {"measurement": "Activity", "setting": "SCC-9 [15]", "value": 5.9, "unit": "%"},
      {"measurement": "Activity", "setting": "SCC-9 [16]", "value": 17.5, "unit": "%"},
      {"measurement": "Activity", "setting": "CAL-27 [17]", "value": "Active"},
      {"measurement": "Activity", "setting": "CAL-27 [18]", "value": "Active"},
      {"measurement": "Activity", "setting": "CAL-27 [19]", "value": "Active"},
      {"measurement": "Activity", "setting": "CAL-27 [20]", "value": "Active"},
      {"measurement": "Activity", "setting": "CAL-27 [21]", "value": "Active"},
      {"measurement": "Activity", "setting": "SCC-9 [22]", "value": "Active"},
      {"measurement": "Activity", "setting": "SCC-9 [23]", "value": "Active"},
      {"measurement": "Activity", "setting": "SCC-9 [24]", "value": "Active"},
      {"measurement": "Activity", "setting": "SCC-9 [25]", "value": "Active"},
      {"measurement": "Activity", "setting": "SCC-9 [26]", "value": "Active"},
      {"measurement": "Activity", "setting": "SCC-9 [27]", "value": "Active"},
      {"measurement": "Activity", "setting": "SCC-9 [28]", "value": "Active"},
      {"measurement": "Activity", "setting": "SCC-9 [29]", "value": "Active"},
      {"measurement": "Activity", "setting": "SCC-9 [30]", "value": "Active"}
    ]}
  ]
}
